Published values collected from several papers.
Protocols differ between the studies behind these lines.
Organism: Staphylococcus aureus

| Structure (SMILES) | test | system | conditions | quantity | value |
| --- | --- | --- | --- | --- | --- |
| CC[C@H]1OC(=O)[C@H](C)[C@@H](O[C@H]2C[C@@](C)(OC)[C@@H](O)[C@H](C)O2)[C@H](C)[C@@H](O[C@@H]2O[C@H](C)C[C@H](N(C)C)[C@H]2O)[C@](C)(O)C[C@@H](C)/C(=N\OCOCCOC)[C@H](C)[C@@H](O)[C@]1(C)O | microbial growth | MRSA | clinical isolate | MIC90 | 64 µg/mL |
| COc1cc2c(cc1OC)-c1cc3ccc(OC)c(OC)c3c[n+]1CC2 | microbial growth | – | 24 h | MIC50 | 205 µM |
| CN(C)CCCN1c2ccccc2Sc2ccc(C(F)(F)F)cc21 | microbial killing, broth dilution | ATCC43300 | 18 h | MBC | 64 µg/mL |
| CN[C@H](CC(C)C)C(=O)N[C@H]1C(=O)N[C@@H](CC(N)=O)C(=O)N[C@H]2C(=O)N[C@H]3C(=O)N[C@H](C(=O)N[C@H](C(=O)O)c4cc(O)cc(O)c4-c4cc3ccc4O)[C@H](O)c3ccc(c(Cl)c3)Oc3cc2cc(c3O[C@@H]2O[C@H](CO)[C@@H](O)[C@H](O)[C@H]2O[C@H]2C[C@](C)(N)[C@H](O)[C@H](C)O2)Oc2ccc(cc2Cl)[C@H]1O | microbial growth | MRSA | clinical isolate | MIC90 | 2 µg/mL |
| [H]/N=C(/N)N[C@H]1[C@H](O)[C@@H](O)[C@H](O[C@@H]2O[C@@H](C)[C@](O)(C=O)[C@H]2O[C@@H]2O[C@@H](CO)[C@H](O)[C@@H](O)[C@@H]2NC)[C@@H](N/C(N)=N\[H])[C@@H]1O | microbial growth, well diffusion | MTCC96 | 1000 µg/mL, 18 h | inhibition zone | 24 mm |
| CC1(C)S[C@@H]2[C@H](NC(=O)[C@H](N)c3ccccc3)C(=O)N2[C@H]1C(=O)O | microbial growth | MSSA | clinical isolate | MIC90 | 64 µg/mL |
| CCCS(=O)(=O)Oc1cc(C=NNC(=O)CSc2nc3c(C)cccc3c(=O)n2-c2ccccc2)ccc1OC | microbial growth, well diffusion | MRSA | 20 µg/mL | inhibition zone | 2 mm |
| O=C(O)c1cn(C2CC2)c2cc(N3CCNCC3)c(F)cc2c1=O | microbial growth, broth dilution | – | – | MIC90 | 3.13 µM |
| O=C(/C=C/C=C/c1ccccc1)c1ccccc1OCc1ccc(F)cc1 | microbial growth, well diffusion | MTCC96 | 1000 µg/mL, 18 h | inhibition zone | 7 mm |
| COc1ccc(C=NNC(=O)CSc2nc3c(C)cccc3c(=O)n2-c2ccccc2)cc1OS(C)(=O)=O | microbial growth, well diffusion | MRSA | 20 µg/mL | inhibition zone | 3 mm |
| CNC(C)C1CCC(N)C(OC2C(N)CC(N)C(OC3OCC(C)(O)C(NC)C3O)C2O)O1 (centres unmarked) | microbial killing, broth dilution | ATCC25923 | 24 h | MBC | 8000 µM |
| CCCS(=O)(=O)Oc1cc(C=NNC(=O)CSc2nc3ccc(Cl)cc3c(=O)n2-c2ccccc2)ccc1OC | microbial growth, well diffusion | MRSA | 20 µg/mL | inhibition zone | 2 mm |
| O=C(/C=C/C=C/c1ccccc1)c1ccccc1OCc1cccc(Cl)c1 | microbial growth, well diffusion | MTCC96 | 1000 µg/mL, 18 h | inhibition zone | 7 mm |
| CCCS(=O)(=O)Oc1ccc(C=NNC(=O)CSc2nc3c(C)cccc3c(=O)n2-c2ccccc2)cc1OC | microbial growth, well diffusion | MRSA | 20 µg/mL | inhibition zone | 4 mm |
| C=C[C@]1(C)C[C@@H](OC(=O)CS[C@@H]2C[C@H]3CC[C@@H](C2)N3C)[C@]2(C)[C@H](C)CC[C@]3(CCC(=O)[C@H]32)[C@@H](C)[C@@H]1O | microbial growth | MRSA | clinical isolate | MIC90 | 0.125 µg/mL |
| O=C(O)c1cn(C2CC2)c2cc(N3CCNCC3)c(F)cc2c1=O | microbial growth, well diffusion | MRSA | 20 µg/mL | inhibition zone | 3 mm |
| CC(=O)NC[C@H]1CN(c2ccc(N3CCOCC3)c(F)c2)C(=O)O1 | microbial growth | MSSA | clinical isolate | MIC90 | 2 µg/mL |
